Results gathered from unrelated publications.
Each line is one published result; the experiments were not run side by side.
Target: Serine/threonine-protein kinase N1 (PKN1, Homo sapiens, UniProt Q16512)

CC1CCCN1c1nccc(-c2cnn3ncccc23)n1 (stereo not shown) — remaining binding (binding; 1 µM): 100%
CC1=C(C#N)C(c2ccc3c(c2)c(NC(=O)c2ccccc2C)nn3C)C(C#N)=C(C)N1 — remaining binding (cell-free assay, competition with immobilised ligand; 1 µM): 78%
C=CC(=O)N1CCC(C(=O)NCC(=O)N2CCN(c3nc(-c4cnc(N)nc4C(F)F)nc(N4CCOCC4)n3)CC2)CC1 — remaining binding (binding, competition with immobilised ligand; 1 µM): 83%
CNC(=O)Nc1ccc2c(c1)[C@@]1(CC2)OC(=O)N(CC(=O)N(Cc2ccc(F)cc2)[C@@H](C)C(F)(F)F)C1=O — remaining binding (cell-free assay, competition with immobilised ligand; 1 µM): 98%
COc1cnc(Nc2cccc(S(N)(=O)=O)c2)nc1N1CCN(c2ccccc2)CC1 — remaining binding (binding, competition with immobilised ligand; 1 µM): 82%
Cc1cnn2ncc(-c3ccnc(N(C)C)n3)c2c1 — remaining binding (binding; 1 µM): 99%
O=C(Nc1c[nH]nc1C(=O)NC1CCNCC1)c1cc(F)cc(F)c1 — remaining binding (binding, competition with immobilised ligand; 1 µM): 100%
O=C1CCc2cc(Nc3cc(OC4CCOCC4)c([N+](=O)[O-])cc3Cl)ccc2N1 — remaining binding (cell-free assay, competition with immobilised ligand; 1 µM): 100%
COc1ccnn2ncc(-c3ccnc(N(C)C)n3)c12 — remaining binding (binding; 1 µM): 74%
COc1ncc2cc3ccccc3nc2c1C#N — remaining binding (cell-free assay, competition with immobilised ligand; 5 µM): 100%
O=C(c1ccc(Nc2nccc(-c3cc4ccccc4s3)n2)cc1)N1CCC(N2CCCC2)CC1 — remaining binding (binding, competition with immobilised ligand; 1 µM): 12%
CN(C)c1nccc(-c2cnn3ncccc23)n1 — remaining binding (binding; 1 µM): 98%
C[C@@H](c1ccc(-n2cnc3c(N)ncnc32)cc1)N1CCc2nn(C)c(Cc3ccccc3)c2C1=O — remaining binding (binding, competition with immobilised ligand; 0.1 µM): 98%
Cc1nc(N2CC[C@@H](O)C2)ncc1-c1cc(C(F)(F)F)cc2[nH]ncc12 — remaining binding (binding, competition with immobilised ligand; 1 µM): 100%
N[C@@H]1CCN(c2nccc(-c3cnn4ncccc34)n2)C1 — remaining binding (binding; 1 µM): 93%
Nc1ncc2c(n1)-c1c([nH]c3ccc(C#CC4CC4)cc13)CCCC2 — remaining binding (binding, competition with immobilised ligand; 1 µM): 78%
CCOCCn1cc(C(=O)Nc2ccc(-n3nc(-c4cccnc4)cc3C(F)(F)F)cn2)ccc1=O — remaining binding (cell-free assay, competition with immobilised ligand; 1 µM): 76%
O=C(NCCCN1CCOCC1)c1ccc(Nc2ncc(Cl)c(-c3ccc(Cl)s3)n2)cc1 — remaining binding (binding, competition with immobilised ligand; 1 µM): 39%
CN(c1nccc(-c2cnn3ncccc23)n1)C1CC1 — remaining binding (binding; 1 µM): 100%
COc1ccc2cc(OCC3(C(=O)O)CN(C(=O)c4ccc(F)cc4)C3)ccc2c1 — remaining binding (cell-free assay, competition with immobilised ligand; 1 µM): 100%
C[C@@H]1CCN(c2nccc(-c3cnn4ncccc34)n2)C1 — remaining binding (binding; 1 µM): 84%
Cc1cnc(Nc2ccc(C(=O)N3CCC(N4CCCC4)CC3)cc2)nc1-c1cc2ccccc2s1 — remaining binding (binding, competition with immobilised ligand; 1 µM): 1.2%
